# This is a sample that favours compounds with a hit; in the whole collection about 3% have one here.
# UBC13 inh: inhibitors of human UBC13 polyubiquitin chain formation | TR-FRET | inhibition, % at 20 µM | 0.47% of 330,000 active | P61088; in the data active means inhibition above about 45%, passing the limit was not always enough
# Apaf1 inhib: blocks human Apaf-1 apoptosome activity; inhibition, % at 20 µM; AID 489030; 0.71% of 330,000 active; reconstituted apoptosome caspase-3 activity, DEVD-Rh110 fluorescence; active means inhibition of at least 40% at 20 µM
#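 System: reconstituted apoptosome with Apaf-1, cytochrome c, caspase-9, procaspase-3, dATP; Signal: Rh110 fluorescence intensity; Schedule: 30 min compound preincubation, 50 min activation, room temperature; Reagent: cytochrome c trigger plus (Z-DEVD)2-Rh110 caspase-3 substrate.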
# UCH37 DUB inh: inhibitors of human deubiquitinating enzyme UCH37. Q9Y5K5. purified proteasome/UCH37, Ub-AMC cleavage fluorescence. inhibition, % (no concentration beside the values). 0.33% of 330,000 active. AID 588478;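 active means mean inhibition over replicate wells above about 20%, limit read from the data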
#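 Schedule: 30 min plus 25 min, room temperature / Material: human UCH37 within purified proteasomes / Technique: AMC fluorescence intensity at 355/460 nm / Buffer or medium: pH 7.4 Tris-HCl (50 mM) with ovalbumin, ATP-MgCl2, DTT / Controls: wells without proteasome as full block, compound-free enzyme plus substrate as uninhibited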
# MEKK2mut PB1 HTS: signal of MEK5 binding to mutant human MEKK2 PB1 domain; bead flow cytometry, Alexa488-MEK5 binding to MEKK2 mutant; AID 1530; 0.35% of 290,000 active; percent response, % at 10 µM; in the data active means percent response above about 24%, passing the limit was not always enough
# MEKK2wt PB1 HTS: raises or lowers MEK5 binding to wildtype human MEKK2 PB1 domain; Q9Y2U5; bead flow cytometry, Alexa488-MEK5 binding to MEKK2 WT; actives lie on both sides; binding response (% of control), % at 10 µM; 1.1% of 290,000 active; AID 1531; in the data active means binding response below about 67% or above about 130%
# MEKK3 PB1 HTS: modulators (inhibitors or enhancers) of MEK5 binding to human MEKK3 PB1 domain. Q99759. bead-based flow cytometry, Alexa488-MEK5 binding to MEKK3; actives lie on both sides; 0 = blocked by unlabeled MEK5, 100 = vehicle. binding response (% of control), % at 10 µM. 1.4% of 290,000 active. AID 1529;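 active means binding response more than 3 SD above or below the average of its plate-row segment, actives on both sides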;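 further: Alexa488 bead fluorescence after subtracting the streptavidin-only scavenger bead signal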
# Apaf-1 inh conf2: confirmation of Apaf-1 inhibitors; shares compounds with Apaf1 inhib; reconstituted apoptosome, caspase-3 DEVD-Rh110 fluorescence; inhibition, % at 20 µM; 25% of 1,800 active; AID 504614;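 active means mean inhibition of at least 40% at 20 µM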
# Rh110 quench: counter-screen for Apaf-1 inhibitors: fluorescence interference. shares compounds with Apaf1 inhib. 1,800 tested, under 10 active. activation (fluorescence interference), % at 20 µM. AID 504615. Rh110 fluorescence interference, quenched caspase reaction;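 active means signal rise of 40% or more at 20 µM, treated as a fluorescence artifact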
# Fluor interf inh: Apaf-1 inhibitor counter-screen fluorescence artifact | 460 tested, under 10 active | shares compounds with Apaf1 inhib | fluorescence interference counterscreen, Apaf-1 assay format | IC50, µM | AID 588538; call rule not given here
# Hits are given with their value; n = inactive; u = inconclusive; x = no result given.
SMILES,UBC13 inh,Apaf1 inhib,UCH37 DUB inh,MEKK2mut PB1 HTS,MEKK2wt PB1 HTS,MEKK3 PB1 HTS,Apaf-1 inh conf2,Rh110 quench,others
CC(=O)c1cccc(NC(=O)N2CCCC2C(=O)Nc2ccc3c(c2)OCCO3)c1 (stereo not given),u,n,n,n,n,n,x,x,
O=C(NCC1CCCO1)c1cc([N+](=O)[O-])ccc1N1CCC(Cc2ccccc2)CC1 (stereo not given),n,n,n,x,x,x,x,x,
Cc1c(Cl)cnc(NC(=O)COC(=O)c2ccc([N+](=O)[O-])s2)c1Cl,n,40.4,n,n,n,n,n,n,
CC(=O)c1ccc2c(c1)C1C=CCC1C(c1ccncc1)N2 (stereo not given),n,60,n,n,n,n,n,n,
CCCN(CC(=O)Nc1ccccc1C)C(=O)C1CC(=O)N(c2ccccc2C(C)CC)C1 (stereo not given),n,48.1,n,x,x,x,n,n,
CCCCCCC(=O)N/N=C/c1ccco1,n,n,x,n,n,n,x,x,
Nc1cc(S(=O)(=O)Nc2ccc(Br)cc2)ccc1Cl,n,n,n,n,n,n,x,x,
COc1ccc(/C=C(/NC(=O)c2ccccc2)C(=O)NCc2ccncc2)cc1,n,n,n,n,n,n,x,x,
CN1c2ccccc2C(O)=C(C(=O)Nc2ccccc2)S1(=O)=O,n,n,x,n,n,n,x,x,
C[C@H](NC(=O)c1ccc(C(C)(C)C)cc1)C(=O)N1CCN(C/C=C/c2ccccc2)CC1,n,43,n,x,x,x,n,n,
Cc1ccc2c(c1)c1ccc3c(c1n2C)C(=O)C=CC3=O,n,56.5,n,n,n,n,40.4,n,Fluor interf inh=n
Oc1ccc(N=Cc2ccc(-c3cccs3)s2)cc1,n,96,n,n,n,n,n,n,
CC(=O)C(=NNc1ccccc1Cl)Sc1nnc(C(O)c2ccccc2)n1-c1ccccc1 (stereo not given),x,x,n,x,x,x,x,x,
Cn1c(SCC(=O)Nc2ccc3nc(SCC(=O)N4CCCC4)sc3c2)nnc1-c1ccccc1,n,65.8,n,n,n,n,n,n,
O=[N+]([O-])c1ccc(O)c(C=Nc2cccc3ccccc23)c1,n,88,n,n,n,n,n,n,
COc1cc(C)ccc1OCCOCCOc1ccccc1Br,n,n,n,x,x,x,x,x,
COCCN(C(=O)COC(=O)/C=C/c1ccc(SC)cc1)c1c(N)n(Cc2ccccc2)c(=O)[nH]c1=O,x,x,n,x,x,x,x,x,
C=CCn1c(O)c(C(CC)=NCCN2CCOCC2)c(=O)[nH]c1=O,n,n,n,n,n,n,x,x,
COc1ccc(CCNC(=O)C(=O)NCC2CCCN2S(=O)(=O)c2ccc(OC)cc2)cc1 (stereo not given),n,61.1,n,x,x,x,n,n,
COCCNC(=O)c1c(N)n(-c2ccccc2)c2nc3ccccc3nc12,n,81,n,n,n,n,n,n,
COc1ccc2c(c1)c1ccc3c(c1n2C)C(=O)C=CC3=O,n,71.2,n,n,n,n,57.5,n,Fluor interf inh=n
COc1ccccc1N=Nc1ccc(O)c2ncccc12,n,90,n,n,n,n,n,n,
O=C1C2=C(c3ccccc31)[N+](=O)[C@@H]1CCCC[C@@H]1N2[O-],n,74.5,26.5,n,n,n,65.6,n,Fluor interf inh=n
c1cc(SC2CCCCC2)cc(-c2nc3cnccn3c2NC2CCCCC2)c1,n,41,x,x,x,x,n,n,
CN(C)CCN(C(=O)c1cc(Cl)sc1Cl)c1nc2ccc(F)cc2s1,n,n,n,n,n,n,x,x,
SMILES,UBC13 inh,Apaf1 inhib,UCH37 DUB inh,MEKK2mut PB1 HTS,MEKK2wt PB1 HTS,MEKK3 PB1 HTS,Apaf-1 inh conf2,Rh110 quench,others
COCCNC(=O)c1c(N)n(CCCn2ccnc2)c2nc3ccccc3nc12,n,94,n,n,n,n,n,n,
O=C(CN1CCOCC1)Nc1ccc(Oc2ccccc2)cc1,n,n,n,n,n,n,x,x,
CC(C(=O)N1CCN=C1c1ccccc1)N1C(=O)c2ccccc2C1=O (stereo not given),n,n,n,n,n,n,x,x,
CCOC(=O)C1=NN(c2ccccc2)C2C(=O)N(c3ccccc3OC)C(=O)C12 (stereo not given),n,n,n,n,n,n,x,x,
COC(=O)c1c(C)[nH]c(C(=O)OC(C)C(=O)N(C)C2CCCCC2)c1C (stereo not given),n,n,n,x,x,x,x,x,
C=CCNC(=O)c1c(N)n(-c2cccc(S(N)(=O)=O)c2)c2nc3ccccc3nc12,n,61,n,n,n,n,n,n,
O=C(O)/C(=C\c1cccc(F)c1)c1ccc(S(=O)(=O)N2CCCC2)s1,n,n,n,x,x,x,x,x,
Fc1ccccc1NC(=S)Nc1cccc2cnccc12,n,97.4,n,n,n,n,n,n,
Oc1ccc(C=Nc2cccc3ccccc23)c(O)c1,n,81,x,n,n,n,n,n,
NS(=O)(=O)c1ccc(CCNC(=O)C(=O)c2c[nH]c3ccccc23)cc1,n,n,n,n,n,n,x,x,
CCN(CC)c1ccc(NC(=O)COc2ccc(C)cc2)cc1,n,n,n,n,n,n,x,x,
CC(C)OCCCNC1=C(Cl)C(=O)c2ccccc2C1=O,n,52.8,n,n,n,n,n,n,
Nc1nc2ccccc2nc1N,n,n,n,n,n,n,x,x,
COC(=O)c1c(NC(=O)COC(=O)CCNS(=O)(=O)c2ccccc2)sc(C)c1C,n,n,n,n,n,n,x,x,
CCc1ccc(-c2nc(C)c(CCO)c(=O)[nH]2)cc1,n,n,n,n,n,n,x,x,
O=[N+]([O-])c1cccc(C=Nc2cccc3ccccc23)c1O,n,93,x,n,n,n,44,n,Fluor interf inh=n
Cc1ccc(C(C(=O)NC2CCCC2)N(Cc2ccccc2)C(=O)c2csnn2)o1 (stereo not given),n,n,n,n,n,n,x,x,
C=CCN1C(=O)C2C(C(=O)NC3CCCC3)C3C=CC2(O3)C1C(=O)NC1CCCC1 (stereo not given),n,n,n,n,n,n,x,x,
O=C(COC(=O)C12CC3CC(CC(C3)C1)C2)NCc1ccccc1,n,n,n,x,x,x,x,x,
O=C(CSC1=NS(=O)(=O)c2cc(Cl)ccc2N1)NCc1ccc(F)cc1,n,n,n,x,x,x,x,x,
O=[N+]([O-])c1ccc(O)c(C=Nc2cccc3ncccc23)c1,n,91,n,n,n,n,n,n,
